Measured values reported in ChEMBL document CHEMBL1143049, “Preparation, biological activity and endogenous occurrence of N6-benzyladenosines” (Bioorg Med Chem, 2007).

What was measured:
[1] = system: Nicotiana tabacum; experiment: Cytokinin activity in tobacco assessed as stimulation of callus growth at 0.1 mmol/L relative to 6-Benzylaminopurine; assay type: functional
Summary of the method: (§1)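 Stimulation of tobacco callus growth. Compounds dissolved in DMSO, brought to 10^-3 M in water and diluted into medium (DMSO ≤0.2%). Range 10^-4 to 10^-8 M, five replicates per concentration, at least three independent repeats. Activity at the optimal concentration given relative to BAP's optimal response, taken as 100.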

[2] = system: HL-60; experiment: Antitumor activity against human HL60 cells after 72 hrs by Calcein AM assay; assay type: functional, cell-based; details: HL-60, 72 h
Summary of the method: (§2)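 Cells grown in DMEM at 37 °C under 5% CO2. Compounds added after 12 h preincubation in 96-well plates, final 0.5-170 μM, with 0.6% final DMSO, then 72 h exposure. Viable cells stained with Calcein AM for 1 h and read at 485/538 nm. IC50 (concentration lethal to 50% of cells) taken from dose-response curves. Run in quadruplicate.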

[3] = system: G-361; experiment: Antitumor activity against human G361 cells after 72 hrs by Calcein AM assay; assay type: functional, cell-based; details: G-361, 72 h; summary of the method: as §2
[4] = system: CCRF-CEM; experiment: Antitumor activity against human CEM cells after 72 hrs by Calcein AM assay; assay type: functional, cell-based; summary of the method: as §2
[5] = system: K562; experiment: Antitumor activity against human K562 cells after 72 hrs by Calcein AM assay; assay type: functional, cell-based; details: K562, 72 h; summary of the method: as §2
[6] = system: HOS; experiment: Antitumor activity against human HOS cells after 72 hrs by Calcein AM assay; assay type: functional, cell-based; summary of the method: as §2
[7] = system: Amaranthus; experiment: Cytokinin activity in Amaranthus cotyledons assessed as dark induction of betacyanin synthesis at 0.1 mmol/L relative to 6-Benzylaminopurine; assay type: functional
Summary of the method: (§3)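 Dark induction of betacyanin in excised Amaranthus cotyledons. DMSO stock brought to 10^-3 M in water, diluted into assay medium (DMSO ≤0.2%). Tested over 10^-4 to 10^-8 M, five replicates per concentration, assay repeated at least three times. Response at the optimal concentration expressed relative to BAP at its optimum (set to 100).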

[8] = system: B16; experiment: Antitumor activity against mouse B16 cells after 72 hrs by Calcein AM assay; assay type: functional, cell-based; details: B16, 72 h; summary of the method: as §2
[9] = Antitumor activity against human MCF cells after 72 hrs by Calcein AM assay; assay type: functional, cell-based; summary of the method: as §2
[10] = system: Triticum aestivum; experiment: Cytokinin activity in wheat assessed as retention of chlorophyll in excised wheat leaves at 0.1 mmol/L relative to 6-Benzylaminopurine by senescence assay; assay type: functional
Summary of the method: (§4)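 Senescence assay measuring chlorophyll retention in excised wheat leaves. DMSO stocks brought to 10^-3 M with water, then diluted in assay medium to a final DMSO of at most 0.2%. Concentrations 10^-4 to 10^-8 M, quintuplicate, repeated at least three times. Response at the optimal concentration normalised to BAP optimum = 100.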

[11] = system: Triticum aestivum; experiment: Cytokinin activity in wheat assessed as retention of chlorophyll in excised wheat leaves at 0.01 mmol/L relative to 6-Benzylaminopurine by senescence assay; assay type: functional; summary of the method: as §4
[12] = system: Nicotiana tabacum; experiment: Cytokinin activity in tobacco assessed as stimulation of callus growth at 0.01 mmol/L relative to 6-Benzylaminopurine; assay type: functional; summary of the method: as §1
[13] = Cytotoxicity against mouse NIH 3T3 cells after 72 hrs by Calcein AM assay; assay type: cell-based; details: NIH3T3, 72 h; summary of the method: as §2
[14] = target: T1, Histidine kinase 3 (Arabidopsis thaliana) (UniProt Q9C5U1); experiment: Activation of Arabidopsis thaliana AHK3 cytokinin receptor relative to trans-zeatin; design: concentration or dose not given beside the values
T1 sequence (whole entry): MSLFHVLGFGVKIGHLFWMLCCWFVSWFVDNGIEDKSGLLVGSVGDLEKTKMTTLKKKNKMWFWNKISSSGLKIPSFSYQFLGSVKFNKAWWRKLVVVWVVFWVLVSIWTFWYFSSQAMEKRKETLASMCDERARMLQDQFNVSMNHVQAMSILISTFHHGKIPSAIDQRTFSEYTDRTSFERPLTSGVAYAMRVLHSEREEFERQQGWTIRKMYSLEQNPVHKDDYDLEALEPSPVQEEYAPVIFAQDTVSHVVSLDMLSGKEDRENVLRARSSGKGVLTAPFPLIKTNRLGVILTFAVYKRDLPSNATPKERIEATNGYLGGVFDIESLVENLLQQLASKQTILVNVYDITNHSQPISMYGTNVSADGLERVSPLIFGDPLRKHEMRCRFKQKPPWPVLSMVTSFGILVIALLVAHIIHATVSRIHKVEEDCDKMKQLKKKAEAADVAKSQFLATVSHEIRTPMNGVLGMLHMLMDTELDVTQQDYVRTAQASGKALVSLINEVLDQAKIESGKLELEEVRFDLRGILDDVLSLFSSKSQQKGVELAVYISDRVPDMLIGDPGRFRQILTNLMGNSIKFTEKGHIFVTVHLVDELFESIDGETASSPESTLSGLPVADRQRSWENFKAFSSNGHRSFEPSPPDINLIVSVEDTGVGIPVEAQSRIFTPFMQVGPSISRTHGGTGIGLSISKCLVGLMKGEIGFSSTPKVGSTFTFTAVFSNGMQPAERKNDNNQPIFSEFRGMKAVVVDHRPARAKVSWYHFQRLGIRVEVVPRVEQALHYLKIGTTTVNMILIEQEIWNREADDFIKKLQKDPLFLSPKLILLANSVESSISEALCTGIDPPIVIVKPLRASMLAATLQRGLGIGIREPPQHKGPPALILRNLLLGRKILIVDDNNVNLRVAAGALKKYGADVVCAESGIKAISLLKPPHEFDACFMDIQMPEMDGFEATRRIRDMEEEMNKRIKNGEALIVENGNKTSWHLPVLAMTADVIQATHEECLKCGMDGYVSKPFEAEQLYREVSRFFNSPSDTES
Summary of the method: (§5)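 E. coli KMI001 carrying pSTV28-AHK3 or pIN-III-AHK4, precultured overnight at 25 °C in M9 + 0.1% casamino acids to OD600 ~1. Diluted 1:600, compound or solvent added, then incubated at 25 °C for 28 h (AHK3) or 17 h (CRE1/AHK4). Supernatant incubated with 4-methylumbelliferyl β-D-galactoside for 1 h at 37 °C and stopped with Na2CO3. Fluorescence read at 365/460 nm. β-galactosidase expressed as nmol 4-MU × OD600⁻¹ × h⁻¹.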

[15] = target: Histidine kinase 4 (Arabidopsis thaliana) (UniProt Q9C5U0); experiment: Activation of Arabidopsis thaliana CRE1/AHK4 cytokinin receptor relative to trans-zeatin; design: concentration or dose not given beside the values; summary of the method: as §5
[16] = system: Amaranthus; experiment: Cytokinin activity in Amaranthus cotyledons assessed as dark induction of betacyanin synthesis at 0.01 mmol/L relative to 6-Benzylaminopurine; assay type: functional; summary of the method: as §3
[17] = system: Nicotiana tabacum; experiment: Cytokinin activity in tobacco assessed as stimulation of callus growth at 1 umol/L relative to 6-Benzylaminopurine; assay type: functional; summary of the method: as §1
[18] = system: Triticum aestivum; experiment: Cytokinin activity in wheat assessed as retention of chlorophyll in excised wheat leaves at 0.1 umol/L relative to 6-Benzylaminopurine by senescence assay; assay type: functional; summary of the method: as §4

Sequence of Histidine kinase 4 (Arabidopsis thaliana) (Q9C5U0 whole entry): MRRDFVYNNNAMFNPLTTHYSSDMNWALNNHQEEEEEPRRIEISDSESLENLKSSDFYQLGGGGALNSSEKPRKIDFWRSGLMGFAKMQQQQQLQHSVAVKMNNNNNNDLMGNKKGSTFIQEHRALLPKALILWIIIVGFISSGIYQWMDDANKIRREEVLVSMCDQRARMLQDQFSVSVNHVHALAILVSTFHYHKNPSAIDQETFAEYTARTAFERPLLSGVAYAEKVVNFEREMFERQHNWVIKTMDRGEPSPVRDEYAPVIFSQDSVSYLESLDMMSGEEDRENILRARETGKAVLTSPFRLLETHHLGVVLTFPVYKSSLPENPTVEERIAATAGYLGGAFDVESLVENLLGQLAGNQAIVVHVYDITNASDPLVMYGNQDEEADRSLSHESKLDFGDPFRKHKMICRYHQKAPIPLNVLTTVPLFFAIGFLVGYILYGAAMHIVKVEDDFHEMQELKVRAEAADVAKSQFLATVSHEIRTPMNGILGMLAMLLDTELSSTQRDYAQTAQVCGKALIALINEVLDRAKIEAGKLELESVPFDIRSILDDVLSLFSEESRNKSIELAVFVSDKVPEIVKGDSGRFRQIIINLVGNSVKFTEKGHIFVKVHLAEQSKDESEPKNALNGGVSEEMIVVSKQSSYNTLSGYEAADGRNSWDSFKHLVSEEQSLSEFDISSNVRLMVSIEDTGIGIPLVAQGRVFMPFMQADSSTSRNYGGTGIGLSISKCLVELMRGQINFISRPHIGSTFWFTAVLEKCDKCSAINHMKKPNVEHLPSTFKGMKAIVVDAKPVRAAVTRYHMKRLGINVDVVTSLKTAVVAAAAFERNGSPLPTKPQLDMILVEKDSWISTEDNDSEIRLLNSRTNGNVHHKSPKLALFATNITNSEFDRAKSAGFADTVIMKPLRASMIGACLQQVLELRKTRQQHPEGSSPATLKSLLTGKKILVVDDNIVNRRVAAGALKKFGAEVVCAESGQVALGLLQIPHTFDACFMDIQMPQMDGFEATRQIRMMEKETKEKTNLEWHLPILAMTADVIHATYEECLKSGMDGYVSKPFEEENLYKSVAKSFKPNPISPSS

## Cc1ccc(O)c(CNc2ncnc3c2ncn3[C@@H]2O[C@H](CO)[C@@H](O)[C@H]2O)c1
[1]
  Activity: 7%
[2]
  IC50: 15 µM
[3]
  IC50: > 167 µM
[4]
  IC50: 1.9 µM
[5]
  IC50: 16.5 µM
[6]
  IC50: > 167 µM
[7]
  Activity: 58%
[8]
  IC50: > 167 µM
[9]
  IC50: > 167 µM
[10]
  Activity: 164%

## OC[C@H]1O[C@@H](n2cnc3c(NCc4ccc(Cl)cc4Cl)ncnc32)[C@H](O)[C@@H]1O
[11]
  Activity: 5%
[2]
  IC50: 96.3 µM
[3]
  IC50: 128 µM
[4]
  IC50: 86.7 µM
[5]
  IC50: 106 µM
[6]
  IC50: > 167 µM
[7]
  Activity: 3%
[8]
  IC50: > 167 µM
[9]
  IC50: 127 µM
[12]
  Activity: 70%

## OC[C@H]1O[C@@H](n2cnc3c(NCc4ccccc4Br)ncnc32)[C@H](O)[C@@H]1O
[11]
  Activity: 86%
[2]
  IC50: 6.6 µM
[3]
  IC50: > 167 µM
[4]
  IC50: 12.3 µM
[5]
  IC50: 10 µM
[13]
  IC50: > 167 µM
[6]
  IC50: > 167 µM
[7]
  Activity: 147%
[8]
  IC50: > 167 µM
[9]
  IC50: > 167 µM
[12]
  Activity: 100%

## COc1ccccc1CNc1ncnc2c1ncn2[C@@H]1O[C@H](CO)[C@@H](O)[C@H]1O
[2]
  IC50: 2.3 µM
[14]
  Activity: 0.04%
[15]
  Activity: 0.12%
[3]
  IC50: > 167 µM
[4]
  IC50: 3.2 µM
[5]
  IC50: 8.9 µM
[13]
  IC50: 140 µM
[6]
  IC50: > 167 µM
[16]
  Activity: 86%
[8]
  IC50: > 167 µM
[9]
  IC50: > 167 µM
[12]
  Activity: 108%
[10]
  Activity: 198%

## OC[C@H]1O[C@@H](n2cnc3c(NCc4ccc(O)c(O)c4)ncnc32)[C@H](O)[C@@H]1O
[17]
  Activity: 4%
[7]
  Activity: 8%
[18]
  Activity: 17%
